Reference: ChEMBL document CHEMBL5303300, “EUbOPEN Chemogenomics Library - Multiplex” (2023)
“And” between values parts separate entries of the source, which are not always exact repeats. Equal entries are not always repeated.

Tests used:
[1] = system: HEK-293T; experiment: Multiplex assay against HEK293T; type: toxicity, cell-based; conditions: human, number of replicates 2
Procedure, shortened: (§1)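 Cells stained live at seeding with Hoechst33342, BioTracker Green Microtubule Cytoskeleton Dye, MitoTracker Red and Annexin V Alexa Fluor 680 were imaged on a CQ1 microscope at 37°C and 5% CO2 after compound addition. Their classification by CellPathfinder machine-learning gating ran from Hoechst high-intensity objects versus normal cells, to healthy, pyknosed or fragmented nuclei among normal cells, to mitotic or apoptotic among pyknosed cells. Tubulin, mitochondrial-mass and membrane-permeability phenotypes are per cents of healthy-nucleus cells.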

[2] = system: U2OS; experiment: Multiplex assay against U2OS; type: toxicity, cell-based; conditions: human, number of replicates 2; procedure, shortened: as §1
[3] = 24 h, 1 µM, compound concentration 1 uM
[4] = 24 h, 10 µM, compound concentration 10 uM
[5] = 48 h, 1 µM, compound concentration 1 uM
[6] = 48 h, 10 µM, compound concentration 10 uM
[7] = 12 h, 1 µM, compound concentration 1 uM
[8] = 12 h, 10 µM, compound concentration 10 uM

Compound: COc1ccc(CC[C@@H](OC(=O)[C@@H]2CCCCN2C(=O)[C@H](c2cc(OC)c(OC)c(OC)c2)C2CCCCC2)c2cccc(OCCN3CCOCC3)c2)cc1OC
- Population Mitochondria Different-Phenotype (%) [1, 3]: 12% and 18%
- Population Mitotic Cells (%) [1, 3]: 53% and 55%
- Population Normal (%) [1, 3]: 89% and 91%
- Population Pyknosed Nuclei (%) [1, 3]: 8%
- Population Tubulin-Different-Phenotype (%) [1, 3]: 64% and 80%
- Total Cell Count [1, 3]: 873 and 879
- Population Apoptotic (%) [1, 4]: 72% and 63%
- Population Fragmented Nuclei (%) [1, 4]: 2%
- Population Healthy Nuclei (%) [1, 4]: 82% and 81%
- Population Hoechst High Intensity Objects (%) [1, 4]: 8% and 13%
- Population Membrane Permeable-Phenotype (%) [1, 4]: 0%
- Population Mitochondria Different-Phenotype (%) [1, 4]: 89% and 88%
- Population Mitotic Cells (%) [1, 4]: 27% and 36%
- Population Normal (%) [1, 4]: 91% and 86%
- Population Pyknosed Nuclei (%) [1, 4]: 14% and 15%
- Population Tubulin-Different-Phenotype (%) [1, 4]: 56% and 52%
- Total Cell Count [1, 4]: 512 and 487
- Population Apoptotic (%) [1, 5]: 30% and 18%
- Population Fragmented Nuclei (%) [1, 5]: 8% and 13%
- Population Healthy Nuclei (%) [1, 5]: 87% and 83%
- Population Hoechst High Intensity Objects (%) [1, 5]: 9% and 8%
- Population Membrane Permeable-Phenotype (%) [1, 5]: 6%
- Population Mitochondria Different-Phenotype (%) [1, 5]: 5% and 4%
- Population Mitotic Cells (%) [1, 5]: 69% and 81%
- Population Normal (%) [1, 5]: 90% and 91%
- Population Pyknosed Nuclei (%) [1, 5]: 3% and 2%
- Population Tubulin-Different-Phenotype (%) [1, 5]: 67% and 48%
- Total Cell Count [1, 5]: 1619 and 1643
- Population Apoptotic (%) [1, 6]: 84% and 73%
- Population Fragmented Nuclei (%) [1, 6]: 3% and 5%
- Population Healthy Nuclei (%) [1, 6]: 84% and 83%
- Population Hoechst High Intensity Objects (%) [1, 6]: 9% and 11%
- Population Membrane Permeable-Phenotype (%) [1, 6]: 1%
- Population Mitochondria Different-Phenotype (%) [1, 6]: 79% and 83%
- Population Mitotic Cells (%) [1, 6]: 15% and 26%
- Population Normal (%) [1, 6]: 90% and 88%
- Population Pyknosed Nuclei (%) [1, 6]: 11%
- Population Tubulin-Different-Phenotype (%) [1, 6]: 62% and 60%
- Total Cell Count [1, 6]: 551 and 526
- Population Apoptotic (%) [2, 7]: 66% and 51%
- Population Fragmented Nuclei (%) [2, 7]: 10% and 3%
- Population Healthy Nuclei (%) [2, 7]: 64% and 82%
- Population Hoechst High Intensity Objects (%) [2, 7]: 0%
- Population Membrane Permeable-Phenotype (%) [2, 7]: 33% and 21%
- Population Mitochondria Different-Phenotype (%) [2, 7]: 16% and 37%
- Population Mitotic Cells (%) [2, 7]: 33% and 48%
- Population Normal (%) [2, 7]: 100% and 99%
- Population Pyknosed Nuclei (%) [2, 7]: 24% and 13%
- Population Tubulin-Different-Phenotype (%) [2, 7]: 45% and 43%
- Population Apoptotic (%) [2, 8]: 100% and 70%
- Population Healthy Nuclei (%) [2, 8]: 56% and 81%
- Population Hoechst High Intensity Objects (%) [2, 8]: 2% and 0%
- Population Membrane Permeable-Phenotype (%) [2, 8]: 82% and 57%
- Population Mitochondria Different-Phenotype (%) [2, 8]: 47% and 40%
- Population Normal (%) [2, 8]: 97% and 99%
- Population Pyknosed Nuclei (%) [2, 8]: 14%
- Population Tubulin-Different-Phenotype (%) [2, 8]: 100% and 98%
- Population Apoptotic (%) [2, 3]: 60% and 75%
- Population Fragmented Nuclei (%) [2, 3]: 11% and 3%
- Population Healthy Nuclei (%) [2, 3]: 65% and 77%
- Population Hoechst High Intensity Objects (%) [2, 3]: 0%
- Population Membrane Permeable-Phenotype (%) [2, 3]: 21% and 18%
- Population Mitotic Cells (%) [2, 3]: 40% and 24%
- Population Normal (%) [2, 3]: 100%
- Population Pyknosed Nuclei (%) [2, 3]: 23% and 18%
- Population Tubulin-Different-Phenotype (%) [2, 3]: 28% and 35%
- Population Apoptotic (%) [2, 4]: 73% and 96%
- Population Fragmented Nuclei (%) [2, 4]: 22% and 9%
- Population Healthy Nuclei (%) [2, 4]: 43% and 67%
- Population Hoechst High Intensity Objects (%) [2, 4]: 0%
- Population Membrane Permeable-Phenotype (%) [2, 4]: 89% and 86%
- Population Mitochondria Different-Phenotype (%) [2, 4]: 42% and 39%
- Population Normal (%) [2, 4]: 100% and 99%
- Population Pyknosed Nuclei (%) [2, 4]: 34% and 23%
- Population Tubulin-Different-Phenotype (%) [2, 4]: 100% and 99%
- Population Apoptotic (%) [2, 5]: 57% and 87%
- Population Fragmented Nuclei (%) [2, 5]: 10% and 3%
- Population Healthy Nuclei (%) [2, 5]: 55% and 75%
- Population Hoechst High Intensity Objects (%) [2, 5]: 0%
- Population Membrane Permeable-Phenotype (%) [2, 5]: 9% and 12%
- Population Mitochondria Different-Phenotype (%) [2, 5]: 15% and 37%
- Population Normal (%) [2, 5]: 100% and 99%
- Population Pyknosed Nuclei (%) [2, 5]: 35% and 21%
- Population Tubulin-Different-Phenotype (%) [2, 5]: 24% and 37%
- Population Apoptotic (%) [2, 6]: 96% and 91%
- Population Fragmented Nuclei (%) [2, 6]: 22% and 10%
- Population Healthy Nuclei (%) [2, 6]: 25% and 51%
- Population Hoechst High Intensity Objects (%) [2, 6]: 4% and 1%
- Population Membrane Permeable-Phenotype (%) [2, 6]: 91%
- Population Mitochondria Different-Phenotype (%) [2, 6]: 33% and 42%
- Population Mitotic Cells (%) [2, 6]: 4% and 8%
- Population Normal (%) [2, 6]: 96% and 98%
- Population Pyknosed Nuclei (%) [2, 6]: 52% and 37%
- Population Tubulin-Different-Phenotype (%) [2, 6]: 100%
